According to the array DNA melting data of Ke et al. (doi:10.1101/2024.01.08.574731):

How the values were obtained:
[1] = folding enthalpy; higher = less favourable; fluorescence melt of hairpins on a sequencing array, two-state fit; conditions: sodium 0.088 M
How it was run: (§1)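 Folding enthalpy and melting temperature come from bootstrapped two-state fits to Cy3 fluorescence of library hairpins carrying annealed Cy3 and quencher oligos on a sequenced MiSeq flow cell. Imaging was done in 50 mM Na-HEPES pH 8.0, 25 mM NaCl, stepping by 2.5 °C up to 60 °C, and signals were normalised to pre-quench Cy3 and to control constructs. Results of four replicates were combined by inverse variance, and fitted temperatures were raised by 9.35 °C to match UV melts.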

[2] = melting temperature; fluorescence melt of hairpins on a sequencing array, two-state fit, raised by 9.35 °C to match UV melts; conditions: sodium 0.088 M
How it was run: as §1

Sequence | folding enthalpy [1] [kcal/mol] | Tm [2] [°C]
GGAGGTCGAAAGACGTCC (((.(((....))).))) | -37.7 | 57.8
GGAGGTGGAAACACCCCC ((.((((....)))).)) | -18.7 | 49.1
GGAGGTGGAAACACCTCC (((((((....))))))) | -40.8 | 68.6
GGAGGTGGAAACGCCTCC (((((.(....).))))) | -50 | 57.2
GGAGGTGGAAACGCCTTC (.(((.(....).))).) | -26.2 | 48.5
GGAGTAGGAAACTGCTCC ((((.((....)).)))) | -28.5 | 51.4
GGAGTCCGAAAGGAGTCC (((.(((....))).))) | -44.2 | 63.3
GGAGTCGGAAACGACTTC (.(((((....))))).) | -25.6 | 55.5
GGAGTCGGAAACGGCTTC (.((.((....)).)).) | -21.7 | 44.3
GGAGTCGGAAACGGTTCC (((..((....))..))) | -27.1 | 34.6
GGAGTGACGAAAGTCTCC (((..(((....)))))) | -18 | 38.8
GGAGTGGCGAAAGCCTCC (((..(((....)))))) | -15 | 44
GGAGTGGGAAACCACCCC ((.((((....)))).)) | -21.5 | 47.1
GGAGTGGGAAACCACTCC (((((((....))))))) | -38.6 | 68.2
GGAGTTGGAAACAGTTCC (((..((....))..))) | -13.4 | 35
GGATAAACGAAAGTTTCC (((..(((....)))))) | -17.1 | 27.7
GGATAACGAAAGTTCTCC (((.(((....))).))) | -32.7 | 41.3
GGATACACGAAAGTGTCC (((..(((....)))))) | -12 | 35.9
GGATACCCGAAAGGGTCC (((..(((....)))))) | -10.4 | 31.9
GGATACCGAAAGGTCTCC (((.(((....))).))) | -25.3 | 47.6
GGATACGAAAGTAGATCC ((((((....)))..))) | -17.9 | 34.7
GGATACGAAAGTAGCTCC ((((((....)))..))) | -12.7 | 37.1
GGATACGAAAGTATTCC ((((((....))).))) | -22.8 | 42.9

Sequence | folding enthalpy [1] [kcal/mol] | Tm [2] [°C]
GGATAGCGAAAGCTGTCC (((.(((....))).))) | -42.1 | 59.3
GGATAGGAAACTATCC ((((((....)))))) | -30.5 | 51.4
GGATAGGCGAAAGCCTCC (((..(((....)))))) | -10.2 | 36.6
GGATAGGGAAACCTATCC (((((((....))))))) | -47.9 | 56.8
GGATATACGAAAGTATCC (((..(((....)))))) | -16.9 | 36
GGATATGCGAAAGCATCC (((..(((....)))))) | -12.2 | 36.5
GGATATGGAAACGTATCC (((((.(....).))))) | -35.5 | 43.4
GGATCAGAAATGATCC ((((((....)))))) | -36 | 55.3
GGATCAGGAAACTGATTC (.(((((....))))).) | -31.1 | 44.4
GGATCCCGAAAGGGGTCC (((.(((....))).))) | -39.3 | 65.8
GGATCCGAAAGGACTCC ((((((....))).))) | -23.9 | 47.4
GGATCCGGAAACGGACCC ((.((((....)))).)) | -21.2 | 50.4
GGATCGCGAAAGCGTTCC (((.(((....))).))) | -27.7 | 57.8
GGATCGGGAAACCGGTCC (((.(((....))).))) | -50.4 | 56.1
GGATCTGAAAAGATCC ((((((....)))))) | -37 | 58.3
GGATCTGGAAACAGGTCC (((.(((....))).))) | -31.5 | 50.6
GGATGAGGAAACTCGTTC (.(.(((....))).).) | -15.8 | 28.3
GGATGAGGAAACTTATCC ((((.((....)).)))) | -33.4 | 38.6
GGATGCCGAAAGGCTTCC (((.(((....))).))) | -28.6 | 60.3
GGATGCGAAAGCAATTCC ((((((....)))..))) | -16.1 | 36.7
GGATGCGAAAGCAGCTCC ((((((....)))..))) | -11.3 | 47.5
GGATGCGAAAGCAGGTCC ((((((....)))..))) | -11.8 | 37.7
GGATGCGAAAGCATGTCC ((((((....)))..))) | -11.7 | 35.9

Sequence | folding enthalpy [1] [kcal/mol] | Tm [2] [°C]
GGATGCGAAAGCATTTCC ((((((....)))..))) | -11.1 | 38.8
GGATGCGGAAACGTATCC ((((.((....)).)))) | -46.7 | 52.6
GGATGGACGAAAGTCTCC (((..(((....)))))) | -13.6 | 32.5
GGATGGCGAAAGCCCTCC (((.(((....))).))) | -31.2 | 49.2
GGATGGCGAAAGCCTTCC (((.(((....))).))) | -24.3 | 56.6
GGATGGGGAAACCCGTCC (((.(((....))).))) | -48.4 | 54.2
GGATGTCGAAAGACTCC (((.(((....)))))) | -25.3 | 51.8
GGATGTCGAAAGACTTCC (((.(((....))).))) | -39.6 | 51.5
GGATGTGGAAACATGTCC (((..((....))..))) | -20.9 | 40
GGATTAGAAATAATCC ((((((....)))))) | -29.3 | 42.8
GGATTCCGAAAGGACTCC (((.(((....))).))) | -38.8 | 47
GGATTCGAAAGAAGCTCC ((((((....)))..))) | -14.2 | 32.8
GGATTCGGAAACGGATCC ((((.((....)).)))) | -39.2 | 53
GGATTGCCGAAAGGCTCC (((..(((....)))))) | -8.38 | 37.6
GGATTGCGAAAGCATCC (((.(((....)))))) | -20.8 | 50.8
GGATTGGCGAAAGCCTCC (((..(((....)))))) | -10.5 | 35.3
GGATTGGGAAACCAATCC (((((((....))))))) | -48.6 | 60.2
GGATTTCCGAAAGGATCC (((..(((....)))))) | -17.6 | 34.2
GGATTTCGAAAGAACTCC (((.(((....))).))) | -29.4 | 38
GGCAAACGAAAGTTGGCC (((.(((....))).))) | -43.9 | 60.2
GGCAAAGGAAACCTTGCC (((((.(....).))))) | -31.5 | 49.3
GGCAAAGGAAACTTTGTC (.(((((....))))).) | -29.1 | 46.5
GGCAACGAAAGTTCTGCC ((((((....)))..))) | -27.3 | 40.4

Sequence | folding enthalpy [1] [kcal/mol] | Tm [2] [°C]
GGCAACGAAAGTTGTGCC ((((((....)))..))) | -13.5 | 51.2
GGCAACGAAAGTTTAGCC ((((((....)))..))) | -29.1 | 43.5
GGCAACGCGAAAGCGGCC (((..(((....)))))) | -19.8 | 59.7
GGCAAGCCGAAAGGCGCC (((..(((....)))))) | -14.4 | 59.8
GGCAAGGGAAACCTTGTC (.(((((....))))).) | -31.7 | 50.6
GGCAATCGAAAGATGCC (((.(((....)))))) | -40.3 | 56.5
GGCACACGAAAGTGAGCC (((.(((....))).))) | -38.1 | 63.5
GGCACAGGAAACTATGCC ((((.((....)).)))) | -29.2 | 41.7
GGCACAGGAAACTGTGTC (.(((((....))))).) | -32.2 | 54
GGCACCGAAAGGTAGGCC ((((((....)))..))) | -29.7 | 52.7
GGCACCGAAAGGTCGCC ((((((....))).))) | -35.6 | 59.4
GGCACCGGAAACAGCGCC (((.(.(....).).))) | -22.1 | 34.5
GGCACCGGAAACGGCACC ((..(((....)))..)) | -15.8 | 30.9
GGCACCGGAAACGGCGCC (((.(((....))).))) | -52.6 | 61.2
GGCACTCGAAAGAGCGCC (((.(((....))).))) | -53 | 59.3
GGCAGAGGAAACTCTGTC (.(((((....))))).) | -30.7 | 49.7
GGCAGATCGAAAGATGCC (((..(((....)))))) | -26.8 | 49.4
GGCAGCCCGAAAGGGGCC (((..(((....)))))) | -13.3 | 50.7
GGCAGCGAAAGCTATGCC ((((((....)))..))) | -28.7 | 55.3
GGCAGCGAAAGCTCCGCC ((((((....)))..))) | -19.2 | 56
GGCAGCGAAAGCTCGGCC ((((((....)))..))) | -17.7 | 53.5
GGCAGCGAAAGCTTAGCC ((((((....)))..))) | -25.7 | 51.7
